Measurements reported in ChEMBL document CHEMBL2146421, “Synthesis and anticonvulsant activity of some new thiazolo[3,2-a][1,3]diazepine, benzo[d]thiazolo[5,2-a][12,6]diazepine and benzo[d]oxazolo[5,2-a][12,6]diazepine analogues” (Eur J Med Chem, 2011).

Experiments:
Mus musculus [1] = experiment: Neurotoxicity in Swiss albino mouse assessed as inability to climb up backwards in a glass tube within 30 seconds at 1.5 mmol/kg, ip measured after 15 and 25 mins by Chimney test; format: toxicity, organism-based; details: in vivo
In short: (§1)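 Chimney test: 15 and 25 min after i.p. dosing (3.0, 1.5, 0.75, 0.375 mmol/kg), inability of mice to climb backwards up a glass tube 25 cm long, 3 cm inner diameter, within 30 s recorded as neurological deficit.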

Mus musculus [2] = experiment: Hypnotic activity in Swiss albino mouse assessed as righting reflex at 1.5 mmol/kg, ip; format: ADME, organism-based; details: in vivo
Mus musculus [3] = experiment: Neurotoxicity in Swiss albino mouse assessed as effect on motor activity at 1.5 mmol/kg, ip after 30 mins; format: toxicity, organism-based; details: in vivo, 0.5 h
In short: (§2)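 Motor activity measured with an activity meter at 0 and 30 min after i.p. dosing, zero time taken as 100%.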

[4] = Toxicity in Swiss albino mouse assessed as mortality at 1.5 mmol/kg, ip measured 7 to 11 mins before pentylenetetrazole challenge; format: organism-based; details: in vivo, read-out: Activity
In short: (§3)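 Compounds given i.p. at 3.0, 1.5, 0.75 and 0.375 mmol/kg to 6 mice per compound. Deaths occurring before the PTZ injection were recorded. PTZ (83 mg/kg s.c.) followed 30 min after compound dosing.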

Mus musculus [5] = experiment: Anticonvulsant activity in Swiss albino mouse assessed as protection against pentylenetetrazole-induced convulsion at 1.5 mmol/kg, ip treated after 30 mins of pentylenetetrazole measured for 30 mins; format: functional
Mus musculus [6] = experiment: Anticonvulsant activity in Swiss albino mouse assessed as protection against maximal electroshock-induced convulsion at 3.0 mmol/kg, ip […]; format: functional
In short: (§4)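 Test agent given i.p. to mice; 30 min later electric shock applied through the ears, animals released immediately to observe maximal seizure; percentage protected recorded (10 animals per dose in dose-response runs).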

Mus musculus [7] = experiment: Anticonvulsant activity in Swiss albino mouse assessed as protection against bicuculline-induced convulsion at 0.75 mmol/kg, ip […] measured for 30 mins; format: functional
In short: (§5)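 Mice (6 per compound) dosed i.p.; 30 min later given bicuculline 1 mg/kg s.c. (freshly dissolved in 1 ml warmed 0.1 N HCl, made up with 0.9% NaCl), then observed 30 min; percentage anticonvulsion (animals protected) calculated. Dose-response runs used 10 animals per dose.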

Mus musculus [8] = experiment: Neurotoxicity in Swiss albino mouse assessed as effect on motor activity at 3 mmol/kg, ip after 30 mins; format: toxicity, organism-based; details: in vivo, 0.5 h; in short: as §2
Mus musculus [9] = experiment: Hypnotic activity in Swiss albino mouse assessed as righting reflex at 3 mmol/kg, ip; format: ADME, organism-based; details: in vivo
Mus musculus [10] = experiment: Anticonvulsant activity in Swiss albino mouse assessed as protection against picrotoxin-induced convulsion at 0.75 mmol/kg, ip […] measured for 30 mins; format: functional
In short: (§6)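 Test compound given i.p.; 30 min later, picrotoxin 3.15 mg/kg s.c. was injected. Picrotoxin was freshly dissolved in 1 ml warmed 0.1 N HCl and made up with 0.9% NaCl. Each dose was tested in 10 animals and the percentage of mice protected from clonic convulsions was recorded.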

Mus musculus [11] = experiment: Anticonvulsant activity in Swiss albino mouse assessed as protection against pentylenetetrazole-induced convulsion at 0.75 mmol/kg, ip treated after 30 mins of pentylenetetrazole measured for 30 mins; format: functional
Mus musculus [12] = experiment: Anticonvulsant activity in Swiss albino mouse assessed as protection against maximal electroshock-induced convulsion at 0.75 mmol/kg, ip […]; format: functional; in short: as §4
Mus musculus [13] = experiment: Anticonvulsant activity in Swiss albino mouse assessed as protection against bicuculline-induced convulsion at 3.0 mmol/kg, ip […] measured for 30 mins; format: functional; in short: as §5
[14] = Toxicity in Swiss albino mouse assessed as mortality at 3 mmol/kg, ip measured 7 to 11 mins before pentylenetetrazole challenge; format: organism-based; details: in vivo, read-out: Activity; in short: as §3
Mus musculus [15] = experiment: Anticonvulsant activity in Swiss albino mouse assessed as protection against maximal electroshock-induced convulsion at 0.37 mmol/kg, ip […]; format: functional
In short: (§7)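 Test compound given i.p. to mice; 30 min later, electric shock was applied through the ears while the mice were hand-restrained. The mice were then released to observe the maximal seizure. Each dose was tested in 10 animals and the percentage protected was recorded.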

Mus musculus [16] = experiment: Anticonvulsant activity in Swiss albino mouse assessed as protection against pentylenetetrazole-induced convulsion at 3 mmol/kg, ip treated after 30 mins of pentylenetetrazole measured for 30 mins; format: functional
Mus musculus [17] = species on record: Mus musculus; experiment: Protective index, ratio of TD50 for Swiss albino mouse to ED50 for anticonvulsant activity in Swiss albino mouse; format: functional
In short: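 TD50 (median sedative dose) divided by ED50 (median effective dose), from dose-response curves at 10 mice per dose; 95% confidence limits given.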

Mus musculus [18] = experiment: Hypnotic activity in Swiss albino mouse assessed as righting reflex at 0.75 mmol/kg, ip; format: ADME, organism-based; details: in vivo
Mus musculus [19] = experiment: Anticonvulsant activity in Swiss albino mouse assessed as protection against bicuculline-induced convulsion at 0.37 mmol/kg, ip […] measured for 30 mins; format: functional; in short: as §5
Mus musculus [20] = experiment: Neurotoxicity in Swiss albino mouse assessed as effect on motor activity at 0.75 mmol/kg, ip after 30 mins; format: toxicity, organism-based; details: in vivo, 0.5 h; in short: as §2
Mus musculus [21] = experiment: Anticonvulsant activity in Swiss albino mouse assessed as protection against pentylenetetrazole-induced convulsion at 0.37 mmol/kg, ip treated 30 mins before pentylenetetrazole measured for 30 mins
Mus musculus [22] = experiment: Neurotoxicity in Swiss albino mouse assessed as inability to climb up backwards in a glass tube within 30 seconds at 0.37 mmol/kg, ip measured after 15 and 25 mins by Chimney test; format: toxicity, organism-based; details: in vivo; in short: as §1
[23] = Toxicity in Swiss albino mouse by Spearman-Karber method; format: organism-based; details: in vivo
In short: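 LD50 in mice was determined by the Spearman–Karber method, with doses chosen at equal logarithmic intervals. 95% confidence limits were reported.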

[24] = Toxicity in ip dosed Swiss albino mouse assessed as sedative effect; format: organism-based; details: in vivo
Mus musculus [25] = experiment: Anticonvulsant activity in Swiss albino mouse assessed as protection against picrotoxin-induced convulsion at 1.5 mmol/kg, ip […] measured for 30 mins; format: functional; in short: as §6
Mus musculus [26] = experiment: Anticonvulsant activity in ip dosed Swiss albino mouse assessed as protection against maximal electroshock-induced convulsion; format: functional; in short: as §4
Mus musculus [27] = experiment: Anticonvulsant activity in Swiss albino mouse assessed as protection against bicuculline-induced convulsion at 1.5 mmol/kg, ip […] measured for 30 mins; format: functional; in short: as §5
Mus musculus [28] = experiment: Anticonvulsant activity in Swiss albino mouse assessed as protection against maximal electroshock-induced convulsion at 1.5 mmol/kg, ip […]; format: functional; in short: as §7
Mus musculus [29] = experiment: Neurotoxicity in Swiss albino mouse assessed as inability to climb up backwards in a glass tube within 30 seconds at 3 mmol/kg, ip measured after 15 and 25 mins by Chimney test; format: toxicity, organism-based; details: in vivo; in short: as §1
[30] = Therapeutic index, ratio of LD50 for Swiss albino mouse to ED50 for anticonvulsant activity in Swiss albino mouse; format: organism-based; details: in vivo, read-out: Ratio LD50/ED50
In short: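 TI was calculated as LD50/ED50. ED50 came from dose-response curves in 10 mice per dose. LD50 was determined by the Spearman–Karber method, with doses at equal logarithmic intervals.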

Mus musculus [31] = experiment: Neurotoxicity in Swiss albino mouse assessed as inability to climb up backwards in a glass tube within 30 seconds at 0.75 mmol/kg, ip measured after 15 and 25 mins by Chimney test; format: toxicity, organism-based; details: in vivo; in short: as §1

## O=C1CCCN2C=CSC2=N1
Mus musculus [1]
  Activity: 0%
Mus musculus [2]
  Activity: 0%
Mus musculus [3]
  Activity: 0%
[4]
  mortality: 33%
Mus musculus [5]
  Activity: 0%

## S=C1CCCN2C=C(Br)SC2=N1
Mus musculus [6]
  Activity: 70%
Mus musculus [7]
  Activity: 10%
Mus musculus [8]
  Activity: 92%
Mus musculus [9]
  Activity: 40%
Mus musculus [10]
  Activity: 20%
Mus musculus [11]
  Activity: 50%
Mus musculus [1]
  Activity: 25%
Mus musculus [12]
  Activity: 10%
Mus musculus [13]
  Activity: 100%
[14]
  mortality: 0%
Mus musculus [15]
  Activity: 0%
Mus musculus [2]
  Activity: 14%
Mus musculus [16]
  Activity: 100%
Mus musculus [3]
  Activity: 84%
Mus musculus [17]
  Ratio TD50/ED50: 1.58
Mus musculus [18]
  Activity: 0%
Mus musculus [19]
  Activity: 0%
Mus musculus [20]
  Activity: 52%
Mus musculus [21]
  Activity: 25%
Mus musculus [22]
  Activity: 0%
Mus musculus [5]
  Activity: 100%
[23]
  LD50: 380 mg/kg
[24]
  TD50: 398 mg/kg
Mus musculus [25]
  Activity: 66%
Mus musculus [26]
  ED50: 252 mg/kg
Mus musculus [27]
  Activity: 50%
Mus musculus [28]
  Activity: 40%
Mus musculus [29]
  Activity: 100%
[30]
  selectivity ratio: 1.51
Mus musculus [31]
  Activity: 0%
